{"source": "paper PMC9977173", "about": "(Science Advances, 2023)", "key": {"EJ xenograft tumor": {"tested_on": "EJ xenograft tumor", "experiment": "Antitumor efficiency in EJ xenograft mice", "type": "in vivo, mouse", "conditions": "18 days; intravenous; PepCXCR4 and bsGP 500 μM, plerixafor 100 μM, 100 μl", "method_in_brief": "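BALB/c nude mice (6 to 8 weeks, 16 to 18 g) received 5 × 10⁶ EJ cells in 100 µl s.c. in the right flank. Mice were randomised into groups of n = 6. Saline, test compound (500 µM, 100 µl) or plerixafor (100 µM, 100 µl) was given i.v. by tail vein once a day for five doses. Tumor volume was measured by calipers and body weight recorded every other day.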"}, "[1]": {"tested_on": "MB49-Luc orthotopic bladder cancer", "conditions": "mouse, in vivo"}, "[2]": {"tested_on": "CXCR4 (breast and pancreatic cancer)", "conditions": "cited from earlier work"}, "[3]": {"tested_on": "pErk and pAkt (CXCR4 downstream) in EJ cells", "experiment": "Western blot of Erk and Akt phosphorylation in EJ cells", "type": "cell-based, human", "conditions": "50 μM, 24 hours", "method_in_brief": "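EJ cells were lysed in buffer with protease inhibitor and centrifuged 15 min; protein was measured by BCA. 30 µg protein was run on SDS-PAGE and transferred to PVDF. Membranes were blocked 1 to 2 h at room temperature in 5% nonfat milk, 0.1% Tween 20, 10 mM TBS. Primary antibody was applied overnight at 4°C, then secondary for 1 to 2 h at room temperature. Detection was by chemiluminescence.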"}, "[4]": {"tested_on": "CD86^+ and CD206^+ TAMs, CD4^+ and CD8^+ T cells", "experiment": "Multiplex immunofluorescence of whole tumor slices", "type": "in vivo, mouse", "conditions": "MB49-Luc, C57BL/6, 500 μM, 100 μl, every other day, five times"}, "orthotopic bladder tumor": {"tested_on": "orthotopic bladder tumor", "type": "in vivo, mouse", "conditions": "500 μM, 100 μl, intravesical instillation", "method_in_brief": "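Once bladder tumor growth was confirmed, test compound (500 µM, 100 µl) was instilled intravesically and kept in the bladder for 60 min. Whole-body fluorescence was scanned with IVIS at 1, 4, 8, 12, 24, 48 and 72 h. The bladder was exteriorised and imaged ex vivo at 1 h after infusion.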"}, "RAW264.7 cells": {"tested_on": "RAW264.7 cells", "experiment": "Cell viability", "type": "cell-based", "conditions": "50 μM, 24 hours, CCK-8; n = 3", "method_in_brief": "(§1)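 Cells were seeded at 5 × 10⁴ per well in RPMI 1640 and cultured overnight at 37°C, 5% CO₂. Test compound was added at 10, 20, 50, 100, 200 or 500 µM for 24 h, then CCK-8 for 2 h at 37°C. Absorbance was read at 450 nm against a 690 nm reference. Viability = (A_s − A_b)/(A_c − A_b) × 100% versus saline-treated wells. Run in triplicate.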"}, "EJ cells": {"tested_on": "EJ cells", "experiment": "Cell viability", "type": "cell-based, human", "conditions": "50 μM, 24 hours, CCK-8; n = 3", "method_in_brief": "as §1"}}, "data": [{"molecule": "c1cc(CN2CCCNCCNCCCNCC2)ccc1CN1CCCNCCNCCCNCC1", "note": "[plerixafor]", "values": [{"measurement": "tumor growth inhibition rate, EJ xenograft", "setting": "EJ xenograft tumor", "value": 32, "unit": "%"}, {"measurement": "recurrence rate", "setting": "[1]", "value": 100, "unit": "%"}, {"measurement": "survival rate at 60 days", "setting": "[1]", "value": 0, "unit": "%"}, {"measurement": "effect on tumor apoptosis, metastasis and intratumoral Tregs", "setting": "[2]", "value": "substantially promote tumor apoptosis, reduce tumor metastasis, and selectively decrease intratumoral Tregs"}]}, {"molecule": "LGASWHRPDK [PepCXCR4]", "values": [{"measurement": "tumor growth inhibition rate, EJ xenograft", "setting": "EJ xenograft tumor", "value": 19, "unit": "%"}, {"measurement": "phosphorylation of Erk and Akt", "setting": "[3]", "value": "did not substantially alter"}, {"measurement": "CD4^+ T cells in whole tumor slice", "setting": "[4]; saline 1.74%", "value": 2.37, "unit": "%"}, {"measurement": "tumor-infiltrating CD8^+ T cells in whole tumor slice", "setting": "[4]; saline 3.43%", "value": 4.04, "unit": "%"}, {"measurement": "fluorescence signal at the tumor site", "setting": "orthotopic bladder tumor", "value": "evident fluorescence signals"}, {"measurement": "effect on viability of RAW264.7 cells", "setting": "RAW264.7 cells", "value": "no substantial impact"}, {"measurement": "effect on viability of EJ cells", "setting": "EJ cells", "value": "no substantial impact"}]}]}
